The record followed here is ChEMBL document CHEMBL3351464, “Identifying novel selective non-nucleoside DNA methyltransferase 1 inhibitors through docking-based virtual screening” (J Med Chem, 2014).

Active and inactive are the calls of the source. The rule behind the calls is not given here.

The target of test [1] is T1, DNA (cytosine-5)-methyltransferase 1 (Mus musculus, UniProt P13864). Nature of the test: Inhibition of N-terminal His6-tagged mouse DNMT1 (731 to 1602 residues) expressed in Escherichia coli BL21 (DE3) incubated for 15 mins before addition of [3H]-SAM and poly(dI-dC).poly(dI-dC) by liquid scintillation counting based radioactive methylation assay. Summed up: (§1)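 Enzyme was preincubated with compound for 15 min at room temperature, then reacted for 60 min at 37°C. Products were filter-captured, washed and counted by scintillation. IC50 came from a nonlinear dose-response fit; single-point tests used 50 µM.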

The subject of a further test is HCT-116. Description: Antiproliferative activity against human HCT116 cells assessed as inhibition of cell proliferation at 1.25 to 10 uM after 24 to 72 hrs by MTT assay. Format: functional, cell-based. Summed up:
(§2)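 HCT116 maintained in McCoy's 5A and Capan-1 in DMEM, each with 10% FBS, at 37°C under 5% CO2. Cells were exposed to a range of compound concentrations from DMSO stocks, with DMSO-matched controls. Viability was read by MTT absorbance at 490 nm, and percent proliferation was normalized to control cells.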
(In general: Tetrazolium assays rely on reduction of a dye to a coloured formazan, in cell work by metabolically active cells.)

The subject of a further test is CAPAN-1. Description: Antiproliferative activity against human Capan1 cells assessed as inhibition of cell proliferation at 1.25 to 10 uM after 24 to 72 hrs by MTT assay. Format: functional, cell-based. Summed up: as §2
A short description of test [2]: Binding affinity to DNA (unknown origin) at 0.0625 to 0.5 mM by ethidium bromide dye based agarose gel electrophoresis method.
For test [3], the target named is DNA (cytosine-5)-methyltransferase 1 (Mus musculus) (UniProt P13864). Nature of the test: Inhibition of N-terminal His6-tagged mouse DNMT1 (731 to 1602 residues) at 200 uM expressed in Escherichia coli BL21 (DE3) incubated for 2 hrs using S-adenosylmethionine by ELISA. Summed up:
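Mouse DNMT1 was purified by HisTrap, SUMO-tag cleavage, heparin and gel filtration. 200 nM enzyme was incubated with 200 μM compound (1% DMSO) and AdoMet in DNMT assay buffer at 37°C for 2 h. Capture and detection antibodies were then applied, followed by developer for 10 min at room temperature. Absorbance was read at 450 nm, with AdoHcy as reference.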
(In general: An ELISA detects its analyte on a solid surface through an enzyme-linked reagent.)

Test [4] shares this target. Description: Inhibition of N-terminal His6-tagged mouse DNMT1 (731 to 1602 residues) expressed in Escherichia coli BL21 (DE3) at 50 uM incubated for 15 mins before addition of [3H]-SAM and poly(dI-dC).poly(dI-dC) by liquid scintillation counting based radioactive methylation assay. The essentials:
as §1

The target of test [5] is DNA (cytosine-5)-methyltransferase 3A (Homo sapiens, UniProt Q9Y6K1). Nature of the test: Inhibition of DNMT3A (unknown origin) incubated for 15 mins before addition of [3H]-SAM and poly(dI-dC).poly(dI-dC) by liquid scintillation counting based radioactive methylation assay.
Test [6] has as its target DNA (cytosine-5)-methyltransferase 3B (Homo sapiens, UniProt Q9UBC3). Nature of the test: Inhibition of DNMT3B (unknown origin) incubated for 15 mins before addition of [3H]-SAM and poly(dI-dC).poly(dI-dC) by liquid scintillation counting based radioactive methylation assay.
Test [7] has as its target T2, Histone-lysine N-methyltransferase EHMT2 (Homo sapiens, UniProt Q96KQ7).
T2 sequence (Q96KQ7 whole entry): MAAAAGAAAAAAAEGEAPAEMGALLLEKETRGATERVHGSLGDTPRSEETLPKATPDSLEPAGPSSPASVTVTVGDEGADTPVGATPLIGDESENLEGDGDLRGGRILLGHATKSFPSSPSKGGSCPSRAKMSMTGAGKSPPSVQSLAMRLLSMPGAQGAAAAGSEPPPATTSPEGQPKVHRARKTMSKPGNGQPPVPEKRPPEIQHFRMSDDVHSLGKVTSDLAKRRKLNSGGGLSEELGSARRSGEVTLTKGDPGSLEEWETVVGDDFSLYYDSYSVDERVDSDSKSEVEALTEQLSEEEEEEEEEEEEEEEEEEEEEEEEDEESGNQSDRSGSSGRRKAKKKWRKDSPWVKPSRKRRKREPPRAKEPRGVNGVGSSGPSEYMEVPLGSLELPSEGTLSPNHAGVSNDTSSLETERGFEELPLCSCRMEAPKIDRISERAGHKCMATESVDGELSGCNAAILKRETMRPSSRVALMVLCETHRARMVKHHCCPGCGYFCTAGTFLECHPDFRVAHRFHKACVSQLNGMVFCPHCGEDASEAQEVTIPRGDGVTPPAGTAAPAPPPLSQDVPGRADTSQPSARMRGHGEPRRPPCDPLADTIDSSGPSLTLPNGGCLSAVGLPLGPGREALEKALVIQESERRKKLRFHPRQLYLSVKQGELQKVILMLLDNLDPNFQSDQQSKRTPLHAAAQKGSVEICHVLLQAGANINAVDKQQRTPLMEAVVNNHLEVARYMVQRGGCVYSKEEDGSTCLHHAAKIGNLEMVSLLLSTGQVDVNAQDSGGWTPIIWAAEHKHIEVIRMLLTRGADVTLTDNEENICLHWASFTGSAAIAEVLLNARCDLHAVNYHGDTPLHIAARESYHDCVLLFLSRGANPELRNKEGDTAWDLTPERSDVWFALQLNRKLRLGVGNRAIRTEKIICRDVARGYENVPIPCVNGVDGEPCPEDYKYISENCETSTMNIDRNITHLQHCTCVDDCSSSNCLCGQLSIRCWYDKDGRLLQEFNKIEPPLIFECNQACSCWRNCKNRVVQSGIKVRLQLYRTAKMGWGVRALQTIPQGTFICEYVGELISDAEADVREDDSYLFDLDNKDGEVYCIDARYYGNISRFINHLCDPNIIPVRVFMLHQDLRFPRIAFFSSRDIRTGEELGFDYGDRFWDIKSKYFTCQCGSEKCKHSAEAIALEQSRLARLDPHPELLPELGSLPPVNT
Description: Inhibition of G9a (unknown origin) incubated for 15 mins before addition of biotinylated peptide H3 (1 to 21) and SAM by methylation assay. The essentials:
(§3)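 AlphaLISA assays were run in modified Tris pH 9.0 with 100 nM biotinylated H3(1-21) and SAM at Km: MLL1 2 nM enzyme with 2 μM SAM; SUV39H1 3 nM with 20 μM; SET7/9 0.2 nM with 0.22 μM; G9a 0.03 nM with 50 μM. Enzyme and compound were preincubated for 15 min, then reacted for 60 min at room temperature before the beads were added. IC50 came from a nonlinear dose-response fit.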

In test [8] the target is T3, Histone-lysine N-methyltransferase SUV39H1 (Homo sapiens, UniProt O43463).
T3 sequence (O43463 whole entry): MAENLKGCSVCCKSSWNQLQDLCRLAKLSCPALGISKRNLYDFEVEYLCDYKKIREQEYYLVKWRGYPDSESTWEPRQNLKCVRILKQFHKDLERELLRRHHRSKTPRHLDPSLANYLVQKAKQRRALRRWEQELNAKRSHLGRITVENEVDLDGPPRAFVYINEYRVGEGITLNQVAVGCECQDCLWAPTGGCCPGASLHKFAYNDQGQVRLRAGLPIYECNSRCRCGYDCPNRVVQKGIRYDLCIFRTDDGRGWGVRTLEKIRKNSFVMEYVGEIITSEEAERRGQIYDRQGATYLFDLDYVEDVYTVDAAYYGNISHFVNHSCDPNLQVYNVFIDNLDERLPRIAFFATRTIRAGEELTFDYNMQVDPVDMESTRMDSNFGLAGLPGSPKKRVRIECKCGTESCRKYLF
Nature of the test: Inhibition of SUV39H1 (unknown origin) incubated for 15 mins before addition of biotinylated peptide H3 (1 to 21) and SAM by methylation assay. The essentials: as §3

Test [9] addresses Histone-lysine N-methyltransferase 2A (Homo sapiens, UniProt Q03164). Nature of the test: Inhibition of MLL1 (unknown origin) incubated for 15 mins before addition of biotinylated peptide H3 (1 to 21) and SAM by methylation assay. The essentials: as §3
Test [10] has as its target T4, Histone-lysine N-methyltransferase SETD7 (Homo sapiens, UniProt Q8WTS6).
T4 sequence (Q8WTS6 whole entry): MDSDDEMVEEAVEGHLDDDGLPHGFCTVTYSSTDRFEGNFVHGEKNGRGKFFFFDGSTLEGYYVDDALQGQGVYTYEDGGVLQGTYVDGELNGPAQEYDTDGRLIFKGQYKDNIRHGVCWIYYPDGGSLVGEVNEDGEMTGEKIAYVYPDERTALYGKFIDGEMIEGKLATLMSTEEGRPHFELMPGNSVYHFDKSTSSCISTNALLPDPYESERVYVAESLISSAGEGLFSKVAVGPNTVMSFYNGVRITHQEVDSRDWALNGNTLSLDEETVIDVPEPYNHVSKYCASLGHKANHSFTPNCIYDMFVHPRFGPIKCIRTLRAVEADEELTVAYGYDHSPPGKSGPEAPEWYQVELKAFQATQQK
Nature of the test: Inhibition of SET7/9 (unknown origin) incubated for 15 mins before addition of biotinylated peptide H3 (1 to 21) and SAM by methylation assay. The essentials:
as §3

Test [11] concerns the target DNA (cytosine-5)-methyltransferase 1 (Mus musculus) (UniProt P13864). Nature of the test: (§4) Binding affinity to N-terminal His6-tagged mouse DNMT1 (731 to 1602 residues) expressed in Escherichia coli BL21 (DE3) by SPR assay. Summed up:
(§5)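 Measured by SPR at 25°C. Purified mouse DNMT1 was amine-coupled to a CM5 chip in 10 mM sodium acetate pH 5.0 and equilibrated overnight in HBS-EP (10 mM HEPES pH 7.4, 150 mM NaCl, 3 mM EDTA, 0.05% P20, 0.1% DMSO). Serially diluted compounds were injected with 120 s contact and 120 s dissociation, and KD was derived by the instrument evaluation software.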
(In general: Surface plasmon resonance follows binding to a sensor surface in real time, without labels.)

Test [12] deals with T1, DNA (cytosine-5)-methyltransferase 1. The test is described as §4. Summed up: as §5

T1 sequence (P13864 whole entry, the tested form may be a part): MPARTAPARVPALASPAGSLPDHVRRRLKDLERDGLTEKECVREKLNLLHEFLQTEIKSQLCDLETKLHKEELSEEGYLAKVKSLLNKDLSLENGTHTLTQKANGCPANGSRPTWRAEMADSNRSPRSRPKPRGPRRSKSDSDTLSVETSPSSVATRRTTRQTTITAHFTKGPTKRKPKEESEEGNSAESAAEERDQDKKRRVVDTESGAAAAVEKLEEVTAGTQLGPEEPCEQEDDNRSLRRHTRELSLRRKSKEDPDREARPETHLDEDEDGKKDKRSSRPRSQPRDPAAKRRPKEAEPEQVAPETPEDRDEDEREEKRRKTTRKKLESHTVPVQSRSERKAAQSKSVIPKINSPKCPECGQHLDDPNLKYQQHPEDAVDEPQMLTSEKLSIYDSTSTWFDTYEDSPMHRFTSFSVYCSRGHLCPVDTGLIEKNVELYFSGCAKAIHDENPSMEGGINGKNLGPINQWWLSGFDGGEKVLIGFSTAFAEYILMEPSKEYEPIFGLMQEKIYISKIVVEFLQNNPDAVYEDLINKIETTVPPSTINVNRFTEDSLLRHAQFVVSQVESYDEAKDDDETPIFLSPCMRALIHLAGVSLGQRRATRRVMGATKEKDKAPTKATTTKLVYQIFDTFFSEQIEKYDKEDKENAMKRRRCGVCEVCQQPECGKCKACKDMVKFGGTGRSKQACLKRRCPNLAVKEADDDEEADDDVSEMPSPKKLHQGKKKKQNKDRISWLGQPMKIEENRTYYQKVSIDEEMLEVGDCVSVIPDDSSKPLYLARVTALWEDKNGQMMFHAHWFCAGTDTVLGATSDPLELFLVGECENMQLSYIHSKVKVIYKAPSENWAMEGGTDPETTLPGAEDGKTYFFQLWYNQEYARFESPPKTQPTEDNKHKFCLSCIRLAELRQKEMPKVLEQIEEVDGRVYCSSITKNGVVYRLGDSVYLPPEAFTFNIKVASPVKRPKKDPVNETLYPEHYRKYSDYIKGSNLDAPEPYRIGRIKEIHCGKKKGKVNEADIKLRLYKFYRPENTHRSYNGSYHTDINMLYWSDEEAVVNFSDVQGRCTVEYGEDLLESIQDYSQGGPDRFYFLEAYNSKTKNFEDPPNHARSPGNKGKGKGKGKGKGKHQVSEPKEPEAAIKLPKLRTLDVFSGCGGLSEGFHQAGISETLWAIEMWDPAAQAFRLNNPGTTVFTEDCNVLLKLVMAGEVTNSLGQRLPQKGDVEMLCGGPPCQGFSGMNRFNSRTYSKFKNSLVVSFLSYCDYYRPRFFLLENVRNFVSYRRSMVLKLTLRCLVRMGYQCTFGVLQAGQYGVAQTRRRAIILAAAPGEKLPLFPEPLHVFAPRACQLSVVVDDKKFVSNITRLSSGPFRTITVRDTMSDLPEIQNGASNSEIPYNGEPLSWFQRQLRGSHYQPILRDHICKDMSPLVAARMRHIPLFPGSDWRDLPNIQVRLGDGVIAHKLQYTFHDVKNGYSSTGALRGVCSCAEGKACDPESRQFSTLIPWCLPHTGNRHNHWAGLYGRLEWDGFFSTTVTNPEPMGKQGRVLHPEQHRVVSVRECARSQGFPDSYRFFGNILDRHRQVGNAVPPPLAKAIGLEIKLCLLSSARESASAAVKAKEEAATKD
Chain of DNA (cytosine-5)-methyltransferase 1 (Mus musculus) (P13864 whole entry, the tested form may be a part): as above
Chain of DNA (cytosine-5)-methyltransferase 3A (Q9Y6K1 whole entry, looked up): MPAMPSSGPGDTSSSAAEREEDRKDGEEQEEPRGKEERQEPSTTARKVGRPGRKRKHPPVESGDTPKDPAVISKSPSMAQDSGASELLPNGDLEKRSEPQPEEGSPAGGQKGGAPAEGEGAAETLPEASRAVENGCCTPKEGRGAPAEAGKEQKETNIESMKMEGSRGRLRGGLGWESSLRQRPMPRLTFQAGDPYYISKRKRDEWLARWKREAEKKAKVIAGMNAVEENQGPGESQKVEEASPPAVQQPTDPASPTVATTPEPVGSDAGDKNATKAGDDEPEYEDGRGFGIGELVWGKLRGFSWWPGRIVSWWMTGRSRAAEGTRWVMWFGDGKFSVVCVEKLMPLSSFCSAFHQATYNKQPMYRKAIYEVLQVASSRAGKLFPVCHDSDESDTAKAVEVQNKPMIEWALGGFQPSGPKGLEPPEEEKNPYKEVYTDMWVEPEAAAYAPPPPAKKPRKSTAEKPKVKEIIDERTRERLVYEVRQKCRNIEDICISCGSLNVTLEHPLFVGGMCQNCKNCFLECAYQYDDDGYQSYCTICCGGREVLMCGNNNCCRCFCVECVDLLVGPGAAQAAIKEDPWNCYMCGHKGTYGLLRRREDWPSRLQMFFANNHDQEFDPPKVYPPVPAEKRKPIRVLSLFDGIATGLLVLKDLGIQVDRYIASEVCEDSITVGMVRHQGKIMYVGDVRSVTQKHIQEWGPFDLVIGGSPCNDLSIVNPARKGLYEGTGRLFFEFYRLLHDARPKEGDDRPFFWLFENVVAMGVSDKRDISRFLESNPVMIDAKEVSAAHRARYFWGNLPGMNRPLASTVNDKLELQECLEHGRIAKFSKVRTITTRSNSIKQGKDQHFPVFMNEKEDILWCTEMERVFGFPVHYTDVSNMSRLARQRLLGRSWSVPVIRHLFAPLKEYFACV

Usually IC50 stands for the concentration that gives 50% inhibition. As a reminder, the inhibition is the relative decrease from the control value, in per cent. For `O[C@H](CNCCc1c[nH]c2ccccc12)Cn1c2ccccc2c2ccccc21`, the IC50 in test [1] came to 7.3 µM. Further, the inhibition entry with HCT-116 and with CAPAN-1 was “Active” each time.
`O[C@@H](CNCCc1c[nH]c2ccccc12)Cn1c2ccccc2c2ccccc21`: in test [1], the IC50 is 15.6 µM. Moreover, the inhibition entry in the test with HCT-116 and with CAPAN-1 was “Active” each time.
As for `CC(C)NC[C@@H](O)COC(Cn1c2ccccc2c2ccccc21)Cn1c2ccccc2c2ccccc21`, the IC50 in test [1] was found to be 2.5 µM. In addition, the inhibition entry in the test on HCT-116 and with CAPAN-1 was “Active” throughout.
On to `CC(C)NC[C@H](O)COC(Cn1c2ccccc2c2ccccc21)Cn1c2ccccc2c2ccccc21`, for which the IC50 in test [1] worked out at 1.8 µM. The inhibition result with HCT-116 and with CAPAN-1 was “Active” throughout.
On to `COc1cccc2c1C(=O)c1c(O)c3c(c(O)c1C2=O)C[C@@](O)(C(=O)CO)C[C@@H]3O[C@H]1C[C@H](N)[C@H](O)[C@H](C)O1`, for which the result in test [2] was Active.
Same read-out and setting: to `Cc1cc(Nc2ccc(NC(=O)c3ccc(Nc4ccnc5ccccc45)cc3)cc2)nc(N)n1` belongs “Active”.
For `Nc1ncnc2c1ncn2[C@@H]1O[C@H](CSCC[C@H](N)C(=O)O)[C@@H](O)[C@H]1O`, in test [3], the inhibition result is “Active”.
For the molecule `CC1CCN(CC(O)Cn2c3ccccc3c3ccccc32)CC1` (racemic), the IC50 in test [1] came to 84.1 µM. Moreover, the inhibition in [4] amounted to 52.4%.
For `OC(CNCc1ccccc1)Cn1c2c(c3ccccc31)CCCC2` (racemic), in [1], the IC50 was found to be 80.9 µM. Further, the inhibition in test [4] amounted to 62.9%.
The Kd is the concentration at which binding is half-saturated. Consider `OC(CNCCc1c[nH]c2ccccc12)Cn1c2ccccc2c2ccccc21` (racemic), for which, in [3], the inhibition was > 60%. The 50% inhibitory concentration (IC50) in test [1] is 10.3 µM; in test [5], > 200 µM; in [6], > 200 µM; in test [7], > 150 µM; in test [8], > 150 µM; in test [9], > 150 µM. For the same molecule, in [10], the IC50 is > 150 µM. Further, in test [2], the outcome was inactive. For the same molecule, the Activity entry in test [11] was “Dose-dependent effect”. Besides, the affinity in test [12], expressed as Kd, was 1090 nM.
As to `OC(CNCCc1c[nH]c2ccccc12)Cn1c2ccc(Cl)cc2c2cc(Cl)ccc21` (racemic), the IC50 in test [1] came out at 2.5 µM. Also, the inhibition in test [4] stood at 89.5%.
On to `OC(CNCCc1ccccc1)Cn1c2ccccc2c2ccccc21` (racemic), for which the IC50 in [1] came out at 20.7 µM. Also, the inhibition in test [4] was 73.9%.
The like results for `COCCNCC(O)Cn1c2ccccc2c2ccccc21` (racemic) were, in that order, 29.6 µM and 71%.
As for `OCCNCC(O)Cn1c2ccc(Br)cc2c2cc(Br)ccc21` (racemic), the IC50 in test [1] worked out at 14.1 µM. Besides, the inhibition in test [4] stood at 99.7%.
`CCCN(CCC)CC(O)Cn1c2ccccc2c2ccccc21` (racemic): the inhibition in [4] came out at 5.5%.
The same measure, in the same setting: to `CNCC(O)Cn1c(C)c(C)c2ccccc21` (racemic) belongs 1.1%.
As to `COc1ccc(NCC(O)Cn2c3ccccc3c3ccccc32)cc1` (racemic), in [4], the inhibition was 0.6%.
Still for that read-out and setting: to `Cc1c(C)n(CC(O)CNC2CCCCC2)c2ccccc12` (racemic) belongs 2.4%; to `OC(CN1CCOCC1)Cn1c2ccccc2c2ccccc21` (racemic), -5%.
Same read-out and setting: the same measure for `OC(CNC1CC1)Cn1c2ccccc2c2ccccc21` (racemic): 42.6%.
`OC(CNCC1CCCO1)Cn1c2ccccc2c2ccccc21` (racemic): the inhibition in [4] was 40.1%.
Take `OC(CNCCOc1ccccc1)Cn1c2ccccc2c2ccccc21` (racemic): the inhibition in [4] amounted to 29.7%.
The same measure, in the same setting: to `OCCCNCC(O)Cn1c2ccccc2c2ccccc21` (racemic) belongs 42.5%.
